What was measured:
Conditions in all cases: stereoisomer not certain
OR6C3 (Homo sapiens) = OR6C3 (Homo sapiens) (UniProt Q9NZP0)
Procedure, shortened: (§1)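 Assay methods differ from source to source, frequently being transient luciferase assays in mammalian cell lines. For each receptor–molecule pair, the label responsive (active) applies when the original authors judged the measured signal statistically different from baseline, and non-responsive (inactive) applies otherwise.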

OR6C4 (Homo sapiens) = OR6C4 (Homo sapiens) (UniProt Q8NGE1)
Procedure, shortened: as §1

OR6C6 (Homo sapiens) = OR6C6 (Homo sapiens) (UniProt A6NF89)
Procedure, shortened: as §1

OR6C65 (Homo sapiens) = OR6C65 (Homo sapiens) (UniProt A6NJZ3)
Procedure, shortened: as §1

OR6C68 (Homo sapiens) = OR6C68 (Homo sapiens) (UniProt A6NDL8)
Procedure, shortened: as §1

OR6C70 (Homo sapiens) = OR6C70 (Homo sapiens) (UniProt A6NIJ9)
Procedure, shortened: as §1

OR6C74 (Homo sapiens) = OR6C74 (Homo sapiens) (UniProt A6NCV1)
Procedure, shortened: as §1

OR6C75 (Homo sapiens) = OR6C75 (Homo sapiens) (UniProt A6NL08)
Procedure, shortened: as §1

OR6C76 (Homo sapiens) = OR6C76 (Homo sapiens) (UniProt A6NM76)
Procedure, shortened: as §1

OR6F1 (Homo sapiens) = OR6F1 (Homo sapiens) (UniProt Q8NGZ6)
Procedure, shortened: as §1

OR6J1 (Homo sapiens) [1] = biological target: OR6J1 (Homo sapiens) (UniProt Q8NGC5)
Procedure, shortened: as §1
Target sequence in this assay (Q8NGC5 whole entry S250P): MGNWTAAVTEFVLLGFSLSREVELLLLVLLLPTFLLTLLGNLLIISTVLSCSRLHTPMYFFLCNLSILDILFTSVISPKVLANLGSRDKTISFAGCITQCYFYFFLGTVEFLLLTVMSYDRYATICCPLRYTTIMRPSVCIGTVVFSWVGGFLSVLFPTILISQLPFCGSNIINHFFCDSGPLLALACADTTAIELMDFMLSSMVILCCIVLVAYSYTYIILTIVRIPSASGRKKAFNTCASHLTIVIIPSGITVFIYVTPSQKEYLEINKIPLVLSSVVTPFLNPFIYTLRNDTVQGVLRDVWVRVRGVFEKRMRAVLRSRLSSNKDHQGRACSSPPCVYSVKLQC

OR6K2 (Homo sapiens) = OR6K2 (Homo sapiens) (UniProt Q8NGY2)
Procedure, shortened: as §1

OR6K3 (Homo sapiens) = OR6K3 (Homo sapiens) (UniProt Q8NGY3)
Procedure, shortened: as §1

OR6K6 (Homo sapiens) = OR6K6 (Homo sapiens) (UniProt Q8NGW6)
Procedure, shortened: as §1

OR6M1 (Homo sapiens) = OR6M1 (Homo sapiens) (UniProt Q8NGM8)
Procedure, shortened: as §1

OR6C4 = system: OR6C4
Procedure, shortened: as §1

OR6C6 M6I = system: OR6C6 M6I
Procedure, shortened: as §1

OR6J1 (Homo sapiens) [2] = biological target: OR6J1 (Homo sapiens) (UniProt Q8NGC5); remark: listed apart in the source
Procedure, shortened: as §1

OR6K3 = system: OR6K3
Procedure, shortened: as §1

OR6M1 R224C = system: OR6M1 R224C
Procedure, shortened: as §1

Measured: odorant receptor agonist call

OR6C4 (Homo sapiens), sequence (Q8NGE1 whole entry): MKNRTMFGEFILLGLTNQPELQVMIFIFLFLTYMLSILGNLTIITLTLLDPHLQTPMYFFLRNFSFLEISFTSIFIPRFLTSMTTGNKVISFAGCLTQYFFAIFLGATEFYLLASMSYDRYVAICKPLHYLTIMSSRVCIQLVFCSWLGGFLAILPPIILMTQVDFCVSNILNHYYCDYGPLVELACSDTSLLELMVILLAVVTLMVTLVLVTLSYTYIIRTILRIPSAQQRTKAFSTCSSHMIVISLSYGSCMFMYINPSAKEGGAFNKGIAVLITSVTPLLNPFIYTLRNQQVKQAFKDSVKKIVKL
OR6C74 (Homo sapiens), sequence (A6NCV1 whole entry): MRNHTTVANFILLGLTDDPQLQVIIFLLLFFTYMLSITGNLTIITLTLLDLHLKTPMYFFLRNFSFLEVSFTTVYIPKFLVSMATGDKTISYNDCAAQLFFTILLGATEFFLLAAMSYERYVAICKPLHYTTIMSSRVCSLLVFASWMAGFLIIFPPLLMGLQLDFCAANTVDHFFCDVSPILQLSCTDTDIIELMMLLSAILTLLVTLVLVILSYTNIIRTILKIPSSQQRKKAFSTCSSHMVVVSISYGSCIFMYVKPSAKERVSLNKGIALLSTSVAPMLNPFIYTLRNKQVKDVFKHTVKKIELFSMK
OR6K2 (Homo sapiens), sequence (Q8NGY2 whole entry): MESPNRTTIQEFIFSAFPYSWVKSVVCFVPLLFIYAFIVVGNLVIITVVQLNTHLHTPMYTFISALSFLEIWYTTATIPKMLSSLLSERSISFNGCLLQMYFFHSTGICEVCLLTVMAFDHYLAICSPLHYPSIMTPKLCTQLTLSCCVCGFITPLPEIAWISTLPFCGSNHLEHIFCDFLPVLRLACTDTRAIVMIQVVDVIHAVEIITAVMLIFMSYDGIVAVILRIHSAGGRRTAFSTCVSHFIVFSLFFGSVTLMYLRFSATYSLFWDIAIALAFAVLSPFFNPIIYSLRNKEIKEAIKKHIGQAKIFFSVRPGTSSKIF
OR6C76 (Homo sapiens), sequence (A6NM76 whole entry): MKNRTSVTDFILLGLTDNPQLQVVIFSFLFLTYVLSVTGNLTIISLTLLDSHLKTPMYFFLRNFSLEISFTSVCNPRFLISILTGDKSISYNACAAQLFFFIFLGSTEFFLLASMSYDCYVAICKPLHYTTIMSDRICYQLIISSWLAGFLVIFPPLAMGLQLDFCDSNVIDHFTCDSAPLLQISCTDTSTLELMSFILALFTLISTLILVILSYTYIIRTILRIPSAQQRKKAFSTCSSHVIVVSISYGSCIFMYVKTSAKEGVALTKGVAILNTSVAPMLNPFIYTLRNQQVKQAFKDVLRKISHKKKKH
OR6C65 (Homo sapiens), sequence (A6NJZ3 whole entry): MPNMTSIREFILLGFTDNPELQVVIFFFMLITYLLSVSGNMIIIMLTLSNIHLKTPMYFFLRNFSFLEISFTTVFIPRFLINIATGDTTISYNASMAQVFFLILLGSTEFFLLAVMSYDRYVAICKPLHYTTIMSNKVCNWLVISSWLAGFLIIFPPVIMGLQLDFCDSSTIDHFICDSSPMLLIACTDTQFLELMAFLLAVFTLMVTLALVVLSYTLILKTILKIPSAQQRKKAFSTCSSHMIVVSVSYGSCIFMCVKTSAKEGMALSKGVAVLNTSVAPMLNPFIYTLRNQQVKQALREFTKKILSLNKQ
OR6M1 (Homo sapiens), sequence (Q8NGM8 whole entry): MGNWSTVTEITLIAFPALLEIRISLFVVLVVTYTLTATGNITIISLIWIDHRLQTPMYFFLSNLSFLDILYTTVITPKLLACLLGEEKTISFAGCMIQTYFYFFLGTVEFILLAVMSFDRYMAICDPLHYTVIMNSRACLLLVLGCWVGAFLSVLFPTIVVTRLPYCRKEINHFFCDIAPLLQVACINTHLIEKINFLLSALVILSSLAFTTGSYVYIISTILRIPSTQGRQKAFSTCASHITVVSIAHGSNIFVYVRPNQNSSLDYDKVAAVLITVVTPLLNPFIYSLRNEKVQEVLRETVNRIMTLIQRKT
OR6F1 (Homo sapiens), sequence (Q8NGZ6 whole entry): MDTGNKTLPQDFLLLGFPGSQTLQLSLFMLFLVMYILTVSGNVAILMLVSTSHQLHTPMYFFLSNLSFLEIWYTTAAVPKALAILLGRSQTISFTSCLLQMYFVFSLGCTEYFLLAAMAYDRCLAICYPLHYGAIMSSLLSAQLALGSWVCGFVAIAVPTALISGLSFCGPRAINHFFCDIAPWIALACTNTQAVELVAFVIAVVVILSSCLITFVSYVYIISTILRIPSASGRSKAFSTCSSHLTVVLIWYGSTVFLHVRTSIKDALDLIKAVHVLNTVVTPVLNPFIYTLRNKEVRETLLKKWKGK
OR6C70 (Homo sapiens), sequence (A6NIJ9 whole entry): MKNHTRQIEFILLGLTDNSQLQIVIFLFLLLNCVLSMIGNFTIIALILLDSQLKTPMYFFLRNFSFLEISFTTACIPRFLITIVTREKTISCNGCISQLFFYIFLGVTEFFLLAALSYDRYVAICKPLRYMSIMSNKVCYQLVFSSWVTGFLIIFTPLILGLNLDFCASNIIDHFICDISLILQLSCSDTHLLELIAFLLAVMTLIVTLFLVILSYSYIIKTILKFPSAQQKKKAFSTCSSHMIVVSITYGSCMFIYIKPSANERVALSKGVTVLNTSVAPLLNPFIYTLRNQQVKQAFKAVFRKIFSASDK
OR6C68 (Homo sapiens), sequence (A6NDL8 whole entry): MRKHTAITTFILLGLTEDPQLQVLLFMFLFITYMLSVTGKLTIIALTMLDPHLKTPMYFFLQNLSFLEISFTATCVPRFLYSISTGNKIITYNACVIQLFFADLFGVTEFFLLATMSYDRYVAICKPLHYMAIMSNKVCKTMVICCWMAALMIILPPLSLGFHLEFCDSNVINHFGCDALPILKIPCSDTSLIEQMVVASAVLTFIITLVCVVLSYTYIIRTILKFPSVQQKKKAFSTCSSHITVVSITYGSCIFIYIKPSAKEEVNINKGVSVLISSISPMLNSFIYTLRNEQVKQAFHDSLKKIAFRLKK
OR6C6 (Homo sapiens), sequence (A6NF89 whole entry): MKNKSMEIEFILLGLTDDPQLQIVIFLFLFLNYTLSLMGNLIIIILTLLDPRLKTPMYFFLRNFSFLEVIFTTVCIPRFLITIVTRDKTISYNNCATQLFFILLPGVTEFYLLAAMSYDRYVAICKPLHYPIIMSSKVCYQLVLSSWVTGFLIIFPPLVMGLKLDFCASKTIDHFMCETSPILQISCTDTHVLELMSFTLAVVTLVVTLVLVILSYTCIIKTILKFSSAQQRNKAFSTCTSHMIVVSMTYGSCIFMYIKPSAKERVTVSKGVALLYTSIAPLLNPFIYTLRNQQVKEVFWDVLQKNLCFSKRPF
OR6C3 (Homo sapiens), sequence (Q9NZP0 whole entry): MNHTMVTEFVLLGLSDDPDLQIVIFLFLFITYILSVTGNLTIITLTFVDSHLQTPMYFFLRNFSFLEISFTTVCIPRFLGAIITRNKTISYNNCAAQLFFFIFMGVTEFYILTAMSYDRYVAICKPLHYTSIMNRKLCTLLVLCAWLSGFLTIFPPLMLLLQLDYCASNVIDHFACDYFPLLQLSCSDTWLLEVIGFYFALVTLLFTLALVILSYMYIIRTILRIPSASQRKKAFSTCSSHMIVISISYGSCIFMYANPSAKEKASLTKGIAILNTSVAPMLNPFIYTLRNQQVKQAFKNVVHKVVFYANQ
OR6C75 (Homo sapiens), sequence (A6NL08 whole entry): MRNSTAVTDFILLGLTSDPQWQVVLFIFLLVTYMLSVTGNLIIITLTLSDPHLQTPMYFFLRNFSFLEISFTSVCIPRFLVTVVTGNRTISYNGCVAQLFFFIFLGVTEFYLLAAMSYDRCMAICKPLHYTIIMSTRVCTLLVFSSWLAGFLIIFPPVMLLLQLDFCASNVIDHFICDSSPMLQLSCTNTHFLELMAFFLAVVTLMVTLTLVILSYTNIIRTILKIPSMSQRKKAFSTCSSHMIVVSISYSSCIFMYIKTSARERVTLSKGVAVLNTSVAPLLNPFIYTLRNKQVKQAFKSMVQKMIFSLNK
OR6K6 (Homo sapiens), sequence (Q8NGW6 whole entry): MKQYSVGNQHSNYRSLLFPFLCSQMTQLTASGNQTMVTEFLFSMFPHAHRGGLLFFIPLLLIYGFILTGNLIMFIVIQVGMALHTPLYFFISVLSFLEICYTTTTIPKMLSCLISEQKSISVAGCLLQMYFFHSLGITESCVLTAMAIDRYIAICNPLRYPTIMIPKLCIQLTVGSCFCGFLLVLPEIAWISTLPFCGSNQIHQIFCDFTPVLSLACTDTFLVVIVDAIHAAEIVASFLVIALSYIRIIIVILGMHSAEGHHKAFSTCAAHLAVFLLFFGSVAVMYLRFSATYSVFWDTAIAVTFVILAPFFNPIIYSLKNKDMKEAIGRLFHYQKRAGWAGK
OR6C4, sequence (as listed by the source): as the sequence (Q8NGE1 whole entry) above, with I37V counted along it
OR6M1 R224C, sequence (as listed by the source, stated change not applied): as the sequence (Q8NGM8 whole entry) above, with R224C counted along it
OR6K3, sequence (as listed by the source): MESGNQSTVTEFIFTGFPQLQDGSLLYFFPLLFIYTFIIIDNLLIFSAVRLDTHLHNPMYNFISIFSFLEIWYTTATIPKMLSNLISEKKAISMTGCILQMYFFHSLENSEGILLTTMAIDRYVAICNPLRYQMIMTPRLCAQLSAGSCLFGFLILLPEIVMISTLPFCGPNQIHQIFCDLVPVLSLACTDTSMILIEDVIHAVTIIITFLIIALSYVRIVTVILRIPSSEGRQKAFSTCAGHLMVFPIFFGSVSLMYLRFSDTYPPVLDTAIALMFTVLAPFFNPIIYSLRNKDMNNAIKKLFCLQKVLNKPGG

Cc1c([N+](=O)[O-])c(C)c([N+](=O)[O-])c(C(C)(C)C)c1[N+](=O)[O-]
not listed: OR6C4 | OR6C6 M6I | OR6J1 (Homo sapiens) [2] | OR6K3 | OR6M1 R224C
inactive: all other assays above

C=CCOC(=O)Cc1ccccc1
not listed: OR6J1 (Homo sapiens) [1] | OR6K3 (Homo sapiens)
inactive: all other assays above

Reference: the M2OR odorant receptor database
